15 compounds from PubChem BioAssay can be followed below.

The source made the active and inactive calls. Cut-off read from the data, not from the text of the source, unless noted: active = inhibition above about 30%; inactive = the rest.

The inhibition is the change of the read-out against control, counted positive when it falls. The viability is a read-out of living cells in per cent, often relative to untreated cells.

For assay [1], the target named is Pantothenate synthetase (Mycobacterium tuberculosis (strain ATCC 25618 / H37Rv)) (UniProt P9WIL5). In words: Recombinant Mtb pantothenate synthetase (PanC) inhibitors, coupled enzyme, confirmatory (AID 375; call rule not given here;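 note: 0% = full reaction with vehicle and 100% = no enzyme background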). The conditions noted are these: coupled enzyme assay; at 10 µM, stronger effect = higher value.
A short description of assay [2]: reducers of endogenous Her2 protein level, primary screen, SKBR3 breast tumor cells, AlphaScreen, ATP viability (AID 461;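 active = Her2 level under about 52% in both replicate screens, with viability over 70% of control, limit read from the data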;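 for Her2 level: lower value means less Her2 protein in the cells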;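 for viability: percent of carrier control wells set as 100% viability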). The conditions noted are these: 18-24 h, measured here: SKBR3 viability, ATP luminescence, at 10 µM. Background: In Alpha technology, singlet oxygen from a donor bead excites a nearby acceptor bead.
Assay [3] has as its target Receptor tyrosine-protein kinase erbB-2 (Homo sapiens) (UniProt P04626). The description is as above. The conditions noted are these: 18-24 h, at 10 µM, stronger effect = lower value.
The nature of assay [4]: SK-BR-3 cell growth inhibitors, pilot screen, 24 h, human (AID 572;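 active = viability at or below 10% of carrier control in both of two separate runs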;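 note: compound exposure lasted between 18 and 24 h rather than exactly 24 h; 100% = carrier-treated control wells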). The conditions noted are these: SK-BR-3 viability, CellTiter-Glo luminescence, at 10 µM, stronger effect = lower value. (ATP-based viability assays read luminescence as a measure of living cells.)
Assay [5] is described as follows: HUVEC growth inhibition – cell-based, human, primary screen (AID 575;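 active = viability at or below 30% in both replicate assays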;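 note: 100% = median of untreated cell wells with 0.1% DMSO on each plate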). The conditions noted are these: HUVEC proliferation, CellTiter-Glo luminescence, 72 h; at 10 µM; stronger effect = lower value. In short, it runs like this:
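Assay system: Primary human umbilical vein endothelial cells | Quantity: 1250 cells per well | Medium: Supplemented EBM, 2% fetal bovine serum | Detection: CellTiter-Glo luminescence measuring cellular ATP | Read-out: % viability vs DMSO wells | Plate: Collagen-coated 384-well format | Times: 72 h exposure, 37 °C, 5% CO2, 30 min RT equilibration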

Assay [6] is described as follows: growth inhibitors of H69AR lung tumor, primary screen, human, duplicate replicates (AID 580;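 active = viability at or under a set limit in both replicates, limit being median viability minus 3 SD, cut at about 48% in these data, passing the limit was not always enough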;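 note: 100% = mean luminescence of untreated wells and 0% = no signal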). The conditions noted are these: H69AR lung tumor cells viability, ATP luminescence, 72 h; at 10 µM; stronger effect = lower value.
The nature of assay [7]: reversal of MRP1-mediated doxorubicin resistance, pilot screen, H69AR cells, doxorubicin co-treatment (AID 601;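 active = viability loss from added drug above about 55%, and viability with drug at most 40%, in both replicates, limit read from the data, passing the limit was not always enough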). The note with it: CellTiter-Glo, 72 h, at 10 µM; for differential viability (reversal): stronger effect = higher value.
Assay [8] is described as follows: 384-well plate pilot, post-Golgi transport modulator project, inhibition of yeast transport mutant growth (AID 636; in the data active = inhibition above about 31%). The conditions noted are these: absorbance 615 nm, about 18 h, stronger effect = higher value.
The nature of assay [9]: growth suppression of yeast trafficking mutant, preliminary HTS, modulators of trafficking downstream of Golgi apparatus project, 1536-format plate, OD 615 nm (AID 637). The conditions noted are these: yeast transport mutant growth, absorbance 615 nm, 18 h; stronger effect = higher value.
The mark [10] stands for this setting: H69AR cells + 2 uM doxorubicin, measured here: viability with 2 uM doxorubicin, stronger effect = lower value.
Where [11] appears, read: H69AR cells, compound alone cytotoxicity.

Sequence of Pantothenate synthetase (Mycobacterium tuberculosis (strain ATCC 25618 / H37Rv)) (P9WIL5 whole entry, looked up): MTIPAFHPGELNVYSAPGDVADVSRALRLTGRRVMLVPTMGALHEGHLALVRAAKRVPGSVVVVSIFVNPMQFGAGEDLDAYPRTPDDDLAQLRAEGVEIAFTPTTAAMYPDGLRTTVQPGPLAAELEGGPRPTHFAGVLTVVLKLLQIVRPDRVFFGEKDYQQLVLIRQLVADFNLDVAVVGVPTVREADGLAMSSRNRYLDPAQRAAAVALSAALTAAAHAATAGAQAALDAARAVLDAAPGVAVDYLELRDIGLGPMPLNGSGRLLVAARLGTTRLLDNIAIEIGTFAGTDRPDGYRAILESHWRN
Sequence of Receptor tyrosine-protein kinase erbB-2 (Homo sapiens) (P04626 whole entry, looked up): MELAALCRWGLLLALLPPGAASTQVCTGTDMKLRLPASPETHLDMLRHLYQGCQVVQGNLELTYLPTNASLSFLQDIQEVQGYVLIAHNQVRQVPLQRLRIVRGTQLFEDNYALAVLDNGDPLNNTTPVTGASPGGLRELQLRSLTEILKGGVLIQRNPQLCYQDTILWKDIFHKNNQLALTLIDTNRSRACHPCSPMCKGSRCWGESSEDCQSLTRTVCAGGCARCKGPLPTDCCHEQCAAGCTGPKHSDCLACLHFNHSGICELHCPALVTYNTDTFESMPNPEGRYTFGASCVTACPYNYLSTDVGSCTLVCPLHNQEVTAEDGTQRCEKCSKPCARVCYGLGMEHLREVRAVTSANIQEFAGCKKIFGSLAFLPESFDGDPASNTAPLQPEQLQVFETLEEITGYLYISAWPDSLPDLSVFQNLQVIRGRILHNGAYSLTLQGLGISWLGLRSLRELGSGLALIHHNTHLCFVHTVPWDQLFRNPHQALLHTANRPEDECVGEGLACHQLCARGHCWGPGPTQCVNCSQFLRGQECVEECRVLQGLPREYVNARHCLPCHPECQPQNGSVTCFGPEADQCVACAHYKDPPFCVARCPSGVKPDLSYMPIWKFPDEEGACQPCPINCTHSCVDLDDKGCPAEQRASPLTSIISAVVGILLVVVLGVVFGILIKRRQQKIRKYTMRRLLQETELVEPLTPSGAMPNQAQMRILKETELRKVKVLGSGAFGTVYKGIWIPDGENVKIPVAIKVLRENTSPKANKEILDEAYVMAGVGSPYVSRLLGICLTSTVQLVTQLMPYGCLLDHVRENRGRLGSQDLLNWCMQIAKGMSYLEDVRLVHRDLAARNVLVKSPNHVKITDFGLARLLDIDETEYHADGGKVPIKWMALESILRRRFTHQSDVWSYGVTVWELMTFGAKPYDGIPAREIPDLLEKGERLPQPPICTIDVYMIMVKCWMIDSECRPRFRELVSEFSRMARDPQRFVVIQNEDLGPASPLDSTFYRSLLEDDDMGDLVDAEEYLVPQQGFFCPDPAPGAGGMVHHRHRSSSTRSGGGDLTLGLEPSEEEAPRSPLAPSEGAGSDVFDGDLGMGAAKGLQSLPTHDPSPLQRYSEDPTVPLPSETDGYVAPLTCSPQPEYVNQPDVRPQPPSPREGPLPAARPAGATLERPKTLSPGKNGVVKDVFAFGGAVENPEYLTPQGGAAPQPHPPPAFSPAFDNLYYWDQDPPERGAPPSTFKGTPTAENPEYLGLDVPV

`CC(C)C(=O)c1cn(Cc2ccccc2C#N)c2ccccc12`: the inhibition was 8% (inactive) in [1], -4.53% (inactive) in assay [8] and 3.97% (inactive) in [9]. Further, the viability in [2] was 98%; in assay [4] it was 98% (inactive); in assay [5], 97% (inactive); in assay [6], 82.8% (inactive); in assay [7] (setting [10]), 90.3%; in [7] (setting [11]), 82.8%. In [3], the Her2 level is 100% (inactive). The differential viability (reversal) in assay [7] (H69AR cells + 2 uM doxorubicin) was -7.5% (inactive).

Take `CC(C)OCCCNC(=O)c1c(N)n(CC2CCCO2)c2nc3ccccc3nc12` (stereo not given): the inhibition in assay [1] was 2% (inactive); in assay [8], -4.8% (inactive); in assay [9], -4.13% (inactive). The viability in assay [2] was 100%; in assay [4], 100% (inactive); in assay [5] it was 55.2% (inactive); in assay [6] it was 59.6% (inactive); in assay [7] (setting [10]) it was 79.2%; in [7] (setting [11]), 59.6%. For the same compound, in assay [3], the Her2 level is 71.5% (inactive). For the same compound, the differential viability (reversal) in [7] (H69AR cells + 2 uM doxorubicin) is -19.6% (inactive).

`O=c1[nH]c(=O)n(-c2ccc(F)cc2)c(O)c1C=Nc1ccccc1N1CCCC1`: the inhibition was 8% (inactive) in [1], -3.55% (inactive) in assay [8] and 3% (inactive) in [9]. The viability in assay [2] is 97.5%; in assay [4], 97.5% (inactive); in assay [5] it was 73.9% (inactive); in assay [6] it was 61.3% (inactive); in [7] (setting [10]), 68.2%; in [7] (setting [11]), 61.3%. Moreover, the Her2 level in [3] was 105% (inactive). In addition, the differential viability (reversal) in assay [7] (H69AR cells + 2 uM doxorubicin) was -6.94% (inactive).

Regarding `Cc1oc2ccc(OC(=O)N(C)C)cc2c1C(=O)OC(C)C`, the inhibition in assay [1] is 0% (inactive); in [8] it was -3.24% (inactive); in assay [9], 10.2% (inactive). Besides, the viability in [2] is 96%; in assay [4], 96% (inactive); in [5], 92.4% (inactive); in assay [6] it was 107% (inactive); in assay [7] (setting [10]), 95.8%; in assay [7] (setting [11]) it was 107%. In assay [3], the Her2 level was 87.5% (inactive). Also, the differential viability (reversal) in assay [7] (H69AR cells + 2 uM doxorubicin) was 11.3% (inactive).

`Cc1ccc(-c2nc(CS(=O)CC(=O)N3CCC4(CC3)OCCO4)c(C)o2)cc1` (stereo not given): the inhibition in assay [1] is 0% (inactive); in [8], -4.42% (inactive); in [9] it was -0.79% (inactive). Moreover, the viability in assay [2] is 92.5%; in assay [4], 92.5% (inactive); in assay [5] it was 96.4% (inactive); in assay [6] it was 85.1% (inactive); in assay [7] (setting [10]), 95.7%; in assay [7] (setting [11]) it was 85.1%. Besides, the Her2 level in assay [3] was 99% (inactive). For the same compound, the differential viability (reversal) in assay [7] (H69AR cells + 2 uM doxorubicin) is -10.6% (inactive).

`O=C(c1ccc2nc(-c3ccco3)c(-c3ccco3)nc2c1)N1CCC2(CC1)OCCO2`: the inhibition in assay [1] is 0% (inactive); in [8], -4.87% (inactive); in assay [9], 4.33% (inactive). The viability in assay [2] is 93%; in [4], 93% (inactive); in assay [5] it was 97.1% (inactive); in assay [6] it was 90.5% (inactive); in assay [7] (setting [10]) it was 82.7%; in [7] (setting [11]) it was 90.5%. In assay [3], the Her2 level was 106% (inactive). Further, the differential viability (reversal) in assay [7] (H69AR cells + 2 uM doxorubicin) was 7.87% (inactive).

For the compound `CCn1c(C)c(C(=O)O)c2cc(OC)ccc21`, the inhibition in [1] was 4% (inactive); in [8], -3.2% (inactive); in [9], -0.65% (inactive). Moreover, the viability is 88.5% in assay [2]; 88.5% (inactive) in assay [4]; 105% (inactive) in [5]; 96.1% (inactive) in assay [6]; 101% in assay [7] (setting [10]); 96.1% in assay [7] (setting [11]). Further, the Her2 level in assay [3] is 76% (inactive). In assay [7] (H69AR cells + 2 uM doxorubicin), the differential viability (reversal) was -4.98% (inactive).

With `O=C(COc1ccc2ccccc2c1)N1CCN(C2CCN(Cc3ccccc3)CC2)CC1`, the inhibition in [1] is 0% (inactive); in assay [8], -0.13% (inactive); in [9] it was 1.8% (inactive). Moreover, the viability was 93% in [2]; 93% (inactive) in [4]; 62.5% (inactive) in assay [5]; 99.8% (inactive) in [6]; 96% in assay [7] (setting [10]); 99.8% in assay [7] (setting [11]). The Her2 level in assay [3] is 92% (inactive). Besides, the differential viability (reversal) in assay [7] (H69AR cells + 2 uM doxorubicin) was 3.83% (inactive).

In the case of `O=C(Cn1c2c(c(-c3ccccc3Cl)cc1=O)CCC2)N1CCC2(CC1)OCCO2`, the figures for the inhibition in assay [1], in assay [8] and in assay [9] were 6% (inactive), -1.18% (inactive) and -6.61% (inactive), respectively. Besides, the viability in assay [2] was 102%; in [4], 102% (inactive); in [5] it was 108% (inactive); in [6], 96.8% (inactive); in [7] (setting [10]), 112%; in [7] (setting [11]), 96.8%. Further, the Her2 level in [3] was 115% (inactive). In addition, the differential viability (reversal) in assay [7] (H69AR cells + 2 uM doxorubicin) is -15.4% (inactive).

In the case of `Nc1ccnn1C1CCNCC1`, the inhibition is 2% (inactive) in assay [1], -4.25% (inactive) in assay [8] and -2.06% (inactive) in assay [9]. Also, the viability in assay [2] was 88.5%; in assay [4] it was 88.5% (inactive); in [5], 97% (inactive); in assay [6] it was 107% (inactive); in assay [7] (setting [10]), 102%; in assay [7] (setting [11]), 107%. Further, the Her2 level in [3] was 105% (inactive). Besides, the differential viability (reversal) in assay [7] (H69AR cells + 2 uM doxorubicin) is 5.6% (inactive).

For `CCn1nc(-c2ccccc2)nc2c(=O)n(C)c(=O)nc1-2`, the values for the inhibition in assay [1], in [8] and in [9] were 0% (inactive), 98.4% (active) and 100% (active), respectively. The viability in assay [2] is 106%; in [4], 106% (inactive); in assay [5], 2.75% (active); in assay [6], 1.38% (active); in assay [7] (setting [10]) it was 0.875%; in assay [7] (setting [11]) it was 1.38%. In addition, in assay [3], the Her2 level was 93% (inactive). For the same compound, the differential viability (reversal) in assay [7] (H69AR cells + 2 uM doxorubicin) is 0.5% (inactive).

On to `CCCCCCC(N)CC(=O)O` (stereo not given), for which the inhibition in [1] is 0% (inactive); in assay [8], -1.69% (inactive); in assay [9], -8.17% (inactive). Also, the viability in assay [2] was 106%; in assay [4], 106% (inactive); in [5] it was 95.1% (inactive); in assay [6], 94.8% (inactive); in assay [7] (setting [10]), 89.6%; in assay [7] (setting [11]), 94.8%. Also, the Her2 level in assay [3] is 122% (inactive). In [7] (H69AR cells + 2 uM doxorubicin), the differential viability (reversal) was 5.24% (inactive).

`COc1ccccc1N1CCN(Cc2cccc(OC)c2O)CC1`: the inhibition was 0% (inactive) in assay [1], -5% (inactive) in assay [8] and 5.25% (inactive) in assay [9]. The viability in [2] is 89%; in assay [4], 89% (inactive); in assay [5], 118% (inactive); in assay [6], 91.6% (inactive); in assay [7] (setting [10]) it was 86.6%; in assay [7] (setting [11]), 91.6%. Also, the Her2 level in assay [3] was 93% (inactive). In addition, the differential viability (reversal) in assay [7] (H69AR cells + 2 uM doxorubicin) was 5.07% (inactive).

Consider `O=C(c1ccncc1)C12CN3CN(CN(C3)C1)C2`, for which the figures for the inhibition in [1], in assay [8] and in assay [9] were 0% (inactive), -3.25% (inactive) and -2.5% (inactive), respectively. The viability is 115% in [2]; 115% (inactive) in assay [4]; 97.6% (inactive) in assay [5]; 89.5% (inactive) in [6]; 84.4% in assay [7] (setting [10]); 89.5% in [7] (setting [11]). Further, in [3], the Her2 level was 114% (inactive). In addition, the differential viability (reversal) in assay [7] (H69AR cells + 2 uM doxorubicin) was 5.16% (inactive).

As for `COc1cc(C2NCc3ccccc3-n3cccc32)ccc1O` (stereo not given), the inhibition in assay [1] is 0% (inactive); in assay [8], -5.79% (inactive); in [9], -1.27% (inactive). For the same compound, the viability is 104% in [2]; 104% (inactive) in [4]; 105% (inactive) in assay [5]; 101% (inactive) in assay [6]; 90.9% in [7] (setting [10]); 101% in assay [7] (setting [11]). Also, the Her2 level in [3] is 102% (inactive). Moreover, in [7] (H69AR cells + 2 uM doxorubicin), the differential viability (reversal) was 9.64% (inactive).
